Measured values as given in article PMC8577376 (Journal of Medicinal Chemistry, 2021).

How the values were obtained:
Recombinant human furin = Recombinant human furin (Homo sapiens, UniProt P09958); assay type: biochemical; settings: up to 50 μM (final concentration)
human CatL [1] = molecular target: T1, human CatL (Homo sapiens, UniProt P07711); assay: kinact/KI^app determination, recombinant human CatL; assay type: biochemical; settings: for selectivity for CatL over CatB (kinact/KI^app): human CatL vs human CatB; for kinact/KI: read-out: kinact/KI^app
In short: (§1)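 Test compound 555.56–0.01 nM, quadruplicate wells. Product formation rates taken at 6 min intervals over 1 h, normalised to DMSO controls. kobs from inactivation curves; kinact and KIapp by nonlinear regression of kobs = kinact[I]/(KIapp+[I]); ratio then calculated.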

SARS-CoV-2 PLpro = SARS-CoV-2 PLpro (Severe acute respiratory syndrome coronavirus 2, UniProt P0DTD1); assay: Single-concentration protease screen against SARS-CoV-2 PLpro; assay type: biochemical; settings: 10 μM
SARS-CoV-2 [2] = assay type: cell-based; settings: 24 h
human CatL [3] = molecular target: T1, human CatL; assay: Single-concentration protease screen against human CatL; assay type: biochemical; settings: for follow-up screen against CatL: 13 nM
Human CatB = Human CatB (Homo sapiens, UniProt P07858); assay: kinact/KI^app determination, recombinant human CatB; assay type: biochemical; settings: for kinact/KI: read-out: kinact/KI^app
In short: as §1

[4] = molecular target: VeroE6 lysates (CatL activity) (Chlorocebus aethiops, UniProt Q9GKL8); assay: Protease activity in VeroE6 cell lysates using Z-Phe-Arg-AMC; assay type: biochemical, monkey; settings: for inhibition of Z-Phe-Arg-AMC cleaving activity in VeroE6 lysates: 20 μM; for inactivation of CatL in VeroE6 lysates: 10 μM
SARS-CoV-2 [5] = assay: SARS-CoV-2-induced CPE in A549/ACE2 cells, inverted microscope; assay type: cell-based; settings: 96 h
SARS-CoV-2 Mpro = SARS-CoV-2 Mpro (Severe acute respiratory syndrome coronavirus 2, UniProt P0DTD1); assay: Single-concentration protease screen against SARS-CoV-2 Mpro; assay type: biochemical; settings: 10 μM
SARS-CoV-2 [6] = assay type: cell-based
Mouse CatL (mCatL) = Mouse CatL (mCatL) (Mus musculus, UniProt P06797); assay: kinact/KI^app determination, mouse CatL; assay type: biochemical; settings: for kinact/KI: read-out: kinact/KI^app
In short: as §1

[7] = test system: A549 lysates (CatL/CatB activity); assay: Protease activity in A549 cell lysates using Z-Phe-Arg-AMC; assay type: biochemical, human; settings: for inhibition of Z-Phe-Arg-AMC cleaving activity in A549 cell extracts: 20 μM; for inactivation of CatL in A549 lysates: 10 μM
In short: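 A549 cells lysed by sonication in 50 mM MES pH 6.0 with 100 μM AEBSF, 1 μM pepstatin A, 1 mM EDTA and 1 mM DTT; protein measured by BCA. Equal volume of 50 μM Z-Phe-Arg-AMC then added; activity normalised to 0.2% DMSO wells.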

[8] = molecular target: Recombinant human TMPRSS2 (Homo sapiens, UniProt O15393); assay: TMPRSS2 protease activity assay; assay type: biochemical; settings: up to 50 μM (final concentration)
SARS-CoV-2 [9] = assay type: cell-based; settings: MRC-5/ACE2/TMPRSS2 cells
SARS-CoV-2 [10] = assay: microbe, parasite or virus in culture; assay type: cell-based

Chain of VeroE6 lysates (CatL activity) (Q9GKL8 114-333): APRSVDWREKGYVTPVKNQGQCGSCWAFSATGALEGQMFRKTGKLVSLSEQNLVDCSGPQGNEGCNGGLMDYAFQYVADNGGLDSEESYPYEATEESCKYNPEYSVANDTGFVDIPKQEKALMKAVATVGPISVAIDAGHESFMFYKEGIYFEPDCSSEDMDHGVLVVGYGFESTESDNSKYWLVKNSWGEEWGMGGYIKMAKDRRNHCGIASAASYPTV
Chain of Mouse CatL (mCatL) (P06797 114-334): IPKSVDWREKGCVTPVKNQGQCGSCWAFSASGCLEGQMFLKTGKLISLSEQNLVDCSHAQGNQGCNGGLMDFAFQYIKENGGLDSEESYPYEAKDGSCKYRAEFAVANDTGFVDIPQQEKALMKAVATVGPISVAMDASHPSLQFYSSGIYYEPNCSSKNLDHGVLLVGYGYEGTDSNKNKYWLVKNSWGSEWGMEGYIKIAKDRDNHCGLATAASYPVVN
T1 sequence (P07711 114-333): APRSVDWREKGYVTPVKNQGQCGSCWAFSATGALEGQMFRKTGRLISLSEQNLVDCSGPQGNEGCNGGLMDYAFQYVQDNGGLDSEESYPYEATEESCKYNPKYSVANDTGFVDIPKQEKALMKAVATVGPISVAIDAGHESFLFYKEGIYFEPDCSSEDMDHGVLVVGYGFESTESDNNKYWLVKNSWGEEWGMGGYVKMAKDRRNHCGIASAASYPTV
Chain of Recombinant human furin (P09958 108-794): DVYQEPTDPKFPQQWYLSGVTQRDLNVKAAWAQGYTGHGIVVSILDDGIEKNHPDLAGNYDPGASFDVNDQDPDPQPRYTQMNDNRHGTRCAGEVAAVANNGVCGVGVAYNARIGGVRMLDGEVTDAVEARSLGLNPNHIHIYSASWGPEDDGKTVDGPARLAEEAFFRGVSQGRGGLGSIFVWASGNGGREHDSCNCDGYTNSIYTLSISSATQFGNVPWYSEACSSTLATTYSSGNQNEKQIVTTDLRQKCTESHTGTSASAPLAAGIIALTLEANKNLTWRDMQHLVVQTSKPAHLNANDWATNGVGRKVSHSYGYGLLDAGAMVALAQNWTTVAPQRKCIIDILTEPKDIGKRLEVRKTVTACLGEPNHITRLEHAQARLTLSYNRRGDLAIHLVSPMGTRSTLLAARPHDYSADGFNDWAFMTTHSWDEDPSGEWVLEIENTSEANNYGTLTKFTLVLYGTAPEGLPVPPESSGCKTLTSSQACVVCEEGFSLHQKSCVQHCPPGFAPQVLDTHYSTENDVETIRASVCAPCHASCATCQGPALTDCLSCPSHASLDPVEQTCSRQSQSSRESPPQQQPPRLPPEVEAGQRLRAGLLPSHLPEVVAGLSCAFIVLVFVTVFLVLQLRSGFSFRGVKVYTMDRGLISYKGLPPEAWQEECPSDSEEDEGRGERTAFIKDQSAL
Chain of Recombinant human TMPRSS2 (O15393 whole entry): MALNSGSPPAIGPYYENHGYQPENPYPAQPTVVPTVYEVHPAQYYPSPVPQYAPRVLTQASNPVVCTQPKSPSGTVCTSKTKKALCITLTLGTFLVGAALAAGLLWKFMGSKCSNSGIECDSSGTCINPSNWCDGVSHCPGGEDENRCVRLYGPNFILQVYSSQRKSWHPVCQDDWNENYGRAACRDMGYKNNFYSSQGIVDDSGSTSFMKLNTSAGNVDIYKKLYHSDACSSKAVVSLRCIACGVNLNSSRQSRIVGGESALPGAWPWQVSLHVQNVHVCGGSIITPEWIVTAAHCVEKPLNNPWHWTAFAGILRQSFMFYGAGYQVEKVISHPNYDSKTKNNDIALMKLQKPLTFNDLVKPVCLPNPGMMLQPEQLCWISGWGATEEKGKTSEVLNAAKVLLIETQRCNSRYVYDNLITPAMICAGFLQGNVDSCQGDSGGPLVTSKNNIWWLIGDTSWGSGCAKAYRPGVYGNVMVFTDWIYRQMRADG

SMILES | kinact (human CatL [1]) [s⁻¹] | kinact/KI (human CatL [1]) [M⁻¹ s⁻¹] | follow-up screen against CatL (human CatL [3]) | kinact (Human CatB) [s⁻¹] | kinact/KI (Human CatB) [M⁻¹ s⁻¹] | lowest concentration completely preventing virus-induced CPE (SARS-CoV-2 [5]) [nM] | kinact (Mouse CatL (mCatL)) [s⁻¹] | kinact/KI (Mouse CatL (mCatL)) [M⁻¹ s⁻¹] | other results
CC[C@H](C)[C@@H](C(=O)O[C@@H](CC(C)C)C(=O)N[C@@H](CC(C)C)C(=O)N[C@@H](C)/C=C/C(=O)N1C(=O)C=C(OC)[C@@H]1C)N(C)C [compound 1, gallinamide A] | 0.00475 | 598000 | most potent inhibitors | 0.000627 | 5350 | 625 | 0.00569 | 1.07e+06 | inhibition of furin activity (Recombinant human furin): did not inhibit; selectivity for CatL over CatB (kinact/KI^app) (human CatL [1]): 112 fold; inhibition of PLpro (SARS-CoV-2 PLpro): no inhibition; antiviral activity in HEK293-ACE2-TMPRSS2 cells (SARS-CoV-2 [2]): substantially reduced; CatL activity after incubation with compound (human CatL [3]; 10 μM): completely inhibited; inhibition of Z-Phe-Arg-AMC cleaving activity in VeroE6 lysates [4]: completely inhibited; inhibition of Mpro (SARS-CoV-2 Mpro): no inhibition; inhibitory effect on infection by time of addition (SARS-CoV-2 [6]): maximum when 1 was added prior to or at the time of entry; inhibition of Z-Phe-Arg-AMC cleaving activity in A549 cell extracts [7]: inhibited; inhibition of TMPRSS2 activity [8]: did not inhibit; concentration completely neutralizing SARS-CoV-2 entry (SARS-CoV-2 [9]): 32 nM
COC1=CC(=O)N(C(=O)/C=C/[C@H](C)NC(=O)[C@H](CC(C)C)NC(=O)[C@H](CC2CCCCC2)NC(=O)C2CCN(C)CC2)[C@H]1Cc1c[nH]c2ccccc12 [compound 17] | 0.00347 | 193000 | most potent inhibitors | 0.0209 | 24300 | – | 0.00856 | 292000 | EC50 (SARS-CoV-2 [10]; Severe acute respiratory syndrome coronavirus 2, Vero C1008, 72 h, read-out: EC50 SARS-CoV-2, VeroE6 cells, 72 h, mean ± SD of 3–4 independent biological replicates): > 5 µM; selectivity for CatL over CatB (kinact/KI^app) (human CatL [1]): 8 fold; inactivation of CatL in VeroE6 lysates [4]: complete inactivation; inactivation of CatL in A549 lysates [7]: complete inactivation
CC[C@H](C)[C@@H](C(=O)O[C@@H](CC(C)C)C(=O)N[C@@H](CC(C)C)C(=O)N[C@@H](C)/C=C/C(=O)N1C(=O)C=C(OC)[C@@H]1CC(C)C)N(C)C [compound 3] | – | – | most potent inhibitors | – | – | – | – | – | –
COC1=CC(=O)N(C(=O)/C=C/[C@H](CCc2ccccc2)NC(=O)[C@H](CC(C)C)NC(=O)[C@H](CC(C)C)NC(=O)[C@H](C(C)C)N(C)C)[C@H]1Cc1c[nH]c2ccccc12 [compound 23] | 0.00985 | 835000 | most potent inhibitors | 0.00189 | 7940 | 310 | 0.0096 | 2.31e+06 | fold more potent than parent natural product 1, based on kinact/KI^app (human CatL [1]; human CatL): 1.4 fold
COC1=CC(=O)N(C(=O)/C=C/[C@H](C)NC(=O)[C@H](CCc2ccccc2)NC(=O)[C@H](CC2CCCCC2)NC(=O)[C@H](C(C)C)N(C)C)[C@H]1Cc1c[nH]c2ccccc12 [compound 19] | 0.00587 | 189000 | most potent inhibitors | 0.00335 | 9650 | 310 | 0.00224 | 136000 | concentration completely neutralizing SARS-CoV-2 entry (SARS-CoV-2 [9]): 32 nM
COC1=CC(=O)N(C(=O)/C=C/[C@H](C)NC(=O)[C@H](CC(C)C)NC(=O)[C@H](CC(C)C)NC(=O)C2CCN(C)CC2)[C@H]1Cc1c[nH]c2ccccc12 [compound 20] | 0.00834 | 290000 | most potent inhibitors | 0.017 | 19900 | – | 0.00319 | 806000 | inactivation of CatL in VeroE6 lysates [4]: complete inactivation; inactivation of CatL in A549 lysates [7]: complete inactivation
CS(=O)(=O)O.CS(=O)(=O)O.N=C(N)Nc1ccc(C(=O)Oc2ccc3cc(C(=N)N)ccc3c2)cc1 [nafamostat mesylate, reference compound] | – | – | – | – | – | – | – | – | antiviral activity on VeroE6 cells (SARS-CoV-2 [10]): not effective; antiviral activity on VeroE6 cells (SARS-CoV-2 [10]; listed as Nafamostat mesylate): did not exhibit notable antiviral activity; antiviral activity in HEK293-ACE2-TMPRSS2 cells (SARS-CoV-2 [2]): potent antiviral activity; concentration of neutralization of infection (SARS-CoV-2 [9]): 4 µM
CCCNC(=O)[C@H]1O[C@@H]1C(=O)N[C@H](C(=O)N1CCC[C@H]1C(=O)O)[C@@H](C)CC [CA-074, reference compound] | – | – | – | – | – | – | – | – | inhibition of Z-Phe-Arg-AMC cleaving activity in VeroE6 lysates [4]: no inhibitory activity; inhibition of Z-Phe-Arg-AMC cleaving activity in A549 cell extracts [7]: most of the activity was also sensitive
